From ChEMBL document CHEMBL1121478, “Potential prophylactic antitumor activity of retinylidene 1,3-diketones” (1980) come the findings set out here.

Assay [1] concerns Cricetinae gen. sp. Kind of assay: Compound is evaluated for its intrinsic ability to control epithelial cell differentiation by retinoids in hamster tracheal organ culture at 10e -9M; IA =inactive(8/15) 8 were inactive out of 15. Particulars: Trachea. Format: functional, organism-based.
Assay [2] concerns Cricetinae gen. sp. Kind of assay: Compound is evaluated for its intrinsic ability to control epithelial cell differentiation by retinoids in hamster tracheal organ culture at 10e -10M; IA = inactive(9/12) 9 were inactive out of 12. Format: functional, organism-based. Particulars: Trachea.
The subject of assay [3] is Cricetinae gen. sp. Kind of assay: Compound is evaluated for its intrinsic ability to control epithelial cell differentiation by retinoids in hamster tracheal organ culture at 10e-8 M; IA = inactive(9/12) 9 were inactive out of 12. It is filed as functional, organism-based. Particulars: Trachea.
The subject of assay [4] is Cricetinae gen. sp. Kind of assay: Compound is evaluated for its intrinsic ability to control epithelial cell differentiation by retinoids in hamster tracheal organ culture at 10e -8M; IA = inactive(16/17) 16 cultures were inactive out of 17. It is filed as functional, organism-based. Particulars: Trachea.
Assay [5] has as its system Cricetinae gen. sp. Kind of assay: Compound is evaluated for its intrinsic ability to control epithelial cell differentiation by retinoids in hamster tracheal organ culture. Format: functional, Trachea. The method, boiled down:
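Hamster trachea organ cultures (procedure from earlier reports). Retinoids tested at 10^-8, 10^-9 and 10^-10 M. Potency given as ED50.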

Assay [6] concerns Cricetinae gen. sp. Kind of assay: Compound is evaluated for its intrinsic ability to control epithelial cell differentiation by retinoids in hamster tracheal organ culture at 10e-9 M; IA = inactive(12/16) 12 were inactive out of 16. Particulars: Trachea. Format: functional, organism-based.
Assay [7] relates to Cricetinae gen. sp. Kind of assay: Compound is evaluated for its intrinsic ability to control epithelial cell differentiation by retinoids in hamster tracheal organ culture at 10e-9 M; IA = inactive(14/16) 14 were inactive out of 16. It is filed as functional, organism-based. Particulars: Trachea.
For assay [8], the system named is Cricetinae gen. sp. Kind of assay: Compound is evaluated for its intrinsic ability to control epithelial cell differentiation by retinoids in hamster tracheal organ culture at 10e-8 M; act = active(4 cultures were active out of 5). It is filed as functional, organism-based. Particulars: Trachea.
Assay [9] relates to Cricetinae gen. sp. Kind of assay: Compound is evaluated for its intrinsic ability to control epithelial cell differentiation by retinoids in hamster tracheal organ culture at 10e -9M; IA = inactive(7 cultures were inactive out of 7). Format: functional, organism-based. Particulars: Trachea.
Assay [10] deals with Cricetinae gen. sp. Kind of assay: Compound is evaluated for its intrinsic ability to control epithelial cell differentiation by retinoids in hamster tracheal organ culture at 10e -8M; IA = inactive( 6 cultures were inactive out of 7). It is filed as functional, organism-based. Particulars: Trachea.
Assay [11] has as its system Cricetinae gen. sp. Kind of assay: Compound is evaluated for its intrinsic ability to control epithelial cell differentiation by retinoids in hamster tracheal organ culture at 10e-9 M; IA = inactive(3/4) 3 were inactive out of 4. Format: functional, organism-based. Particulars: Trachea.

The source made the active and inactive calls. No cut-off for these calls is given here.

Regarding `CC1=C(/C=C/C(C)=C/C=C/C(C)=C/C=C2C(=O)C(C(C)(C)C)CC(C(C)(C)C)C2=O)C(C)(C)CCC1` (configuration not stated), the “TOC ED50” value in the assay on Cricetinae gen. sp. [1] and in the assay with Cricetinae gen. sp. [2] was “inactive” in each case.
Turning to `CC1=C(/C=C/C(C)=C/C=C/C(C)=C/C=C2C(=O)c3ccccc3C2=O)C(C)(C)CCC1`, the “TOC ED50” value in the assay with Cricetinae gen. sp. [3] was “inactive”.
`CC1=C(/C=C/C(C)=C/C=C/C(C)=C/C=C2C(=O)CCC2=O)C(C)(C)CCC1`: the “TOC ED50” value in the assay on Cricetinae gen. sp. [4] is “inactive”.
For `CC1=C(/C=C/C(C)=C/C=C/C(C)=C/C=C2C(=O)CC(C)CC2=O)C(C)(C)CCC1` (configuration not stated), the “TOC ED50” value in the assay on Cricetinae gen. sp. [5] turned out to be 0.8 nM.
With `CC1=C(/C=C/C(C)=C/C=C/C(C)=C/C=C2C(=O)CCCCCCCCCCCC2=O)C(C)(C)CCC1`, the “TOC ED50” value in the assay on Cricetinae gen. sp. [6] is “inactive”.
Take `CC1=C(/C=C/C(C)=C/C=C/C(C)=C/C=C2C(=O)CCCCCCC2=O)C(C)(C)CCC1`: the “TOC ED50” value with Cricetinae gen. sp. [5] turned out to be 0.24 nM.
Take `CCC1CC(=O)C(=C/C=C(C)/C=C/C=C(C)/C=C/C2=C(C)CCCC2(C)C)C(=O)C1` (configuration not stated): the “TOC ED50” value in the assay on Cricetinae gen. sp. [5] was determined as 0.36 nM.
With `CC1=C(/C=C/C(C)=C/C=C/C(C)=C/C=C2C(=O)CC(c3ccc(C(F)(F)F)cc3)CC2=O)C(C)(C)CCC1` (configuration not stated), in the assay with Cricetinae gen. sp. [5], the “TOC ED50” value is 0.1 nM.
On the same count and under the same terms, the result for `CC1=C(/C=C/C(C)=C/C=C/C(C)=C/C=C2C(=O)CC(c3ccccc3)CC2=O)C(C)(C)CCC1` (configuration not stated) reads 0.1 nM; that for `CC1=C(/C=C/C(C)=C/C=C/C(C)=C/C=C2C(=O)CC(C(C)C)CC2=O)C(C)(C)CCC1` (configuration not stated), 0.21 nM.
Still for that read-out and setting: next, `CC1=C(/C=C/C(C)=C/C=C/C(C)=C/C=C2C(=O)CCCCC2=O)C(C)(C)CCC1`: 0.38 nM.
For the compound “2-[3,7-Dimethyl-9-(2,6,6-trimethyl-cyclohex-1-enyl)-nona-2,4,6,8-tetraenylidene]-[3]ferrocenophane-1,3-dione”, the “TOC ED50” value in the assay with Cricetinae gen. sp. [7] is “inactive”.
Regarding `CCC(=O)C(=C/C=C(C)/C=C/C=C(C)/C=C/C1=C(C)CCCC1(C)C)C(=O)CC`, the “TOC ED50” value with Cricetinae gen. sp. [8] was “Active”. For the same compound, the “TOC ED50” value with Cricetinae gen. sp. [9] is “inactive”.
Consider `CC1=C(/C=C/C(C)=C/C=C/C(C)=C/C=C2C(=O)CCCC2=O)C(C)(C)CCC1`, for which, in the assay with Cricetinae gen. sp. [5], the “TOC ED50” value turned out to be 0.11 nM.
`COc1ccc(C2CC(=O)C(=C/C=C(C)/C=C/C=C(C)/C=C/C3=C(C)CCCC3(C)C)C(=O)C2)cc1` (configuration not stated): the “TOC ED50” value in the assay with Cricetinae gen. sp. [5] was determined as 0.18 nM.
With `CC1=C(/C=C/C(C)=C/C=C/C(C)=C/C=C2C(=O)CC(C)(C)CC2=O)C(C)(C)CCC1`, the “TOC ED50” value with Cricetinae gen. sp. [5] came to 0.24 nM.
For the compound `CCCC(=O)C(=C/C=C(C)/C=C/C=C(C)/C=C/C1=C(C)CCCC1(C)C)C(=O)CCC`, the “TOC ED50” value in the assay on Cricetinae gen. sp. [10] is “inactive”.
For the compound `CC1=C(/C=C/C(C)=C/C=C/C(C)=C/C=C2C(=O)CCCCCC2=O)C(C)(C)CCC1`, in the assay on Cricetinae gen. sp. [5], the “TOC ED50” value was found to be 0.22 nM.
For the compound `CC(=O)C(=C/C=C(C)/C=C/C=C(C)/C=C/C1=C(C)CCCC1(C)C)C(C)=O`, the “TOC ED50” value in the assay with Cricetinae gen. sp. [5] was 1.8 nM.
In the case of `CC1=C(/C=C/C(C)=C/C=C/C(C)=C/C=C2C(=O)C=CC2=O)C(C)(C)CCC1`, in the assay on Cricetinae gen. sp. [11], the “TOC ED50” value was “inactive”.
